In ChEMBL document CHEMBL1154983, “Arylpiperazine-containing pyrrole 3-carboxamide derivatives targeting serotonin 5-HT(2A), 5-HT(2C), and the serotonin transporter as a potential antidepressant” (Bioorg Med Chem Lett, 2010):

Assays:
Cytochrome P450 2C9 = Cytochrome P450 2C9 (Homo sapiens, UniProt P11712); assay: Inhibition of CYP2C9; assay type: ADME
[1] = molecular target: T1, 5-hydroxytryptamine receptor 1A (Homo sapiens, UniProt P08908); assay: Inhibition of 5HT1A receptor
T1 sequence (P08908 whole entry): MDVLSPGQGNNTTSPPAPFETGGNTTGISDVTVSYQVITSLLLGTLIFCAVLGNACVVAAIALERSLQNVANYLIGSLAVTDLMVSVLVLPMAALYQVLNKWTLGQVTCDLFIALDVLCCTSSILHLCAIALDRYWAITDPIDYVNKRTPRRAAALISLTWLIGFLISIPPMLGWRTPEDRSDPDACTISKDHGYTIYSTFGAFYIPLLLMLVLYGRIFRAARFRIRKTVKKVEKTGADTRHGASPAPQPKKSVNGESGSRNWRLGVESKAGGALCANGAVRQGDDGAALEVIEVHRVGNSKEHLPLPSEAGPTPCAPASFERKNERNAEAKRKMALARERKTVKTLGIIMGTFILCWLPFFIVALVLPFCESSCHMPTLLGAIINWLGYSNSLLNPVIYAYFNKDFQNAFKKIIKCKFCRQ

[2] = molecular target: 5-hydroxytryptamine receptor 7 (Homo sapiens, UniProt P34969); assay: Inhibition of 5HT7 receptor
5-hydroxytryptamine receptor 7, sequence (P34969 whole entry): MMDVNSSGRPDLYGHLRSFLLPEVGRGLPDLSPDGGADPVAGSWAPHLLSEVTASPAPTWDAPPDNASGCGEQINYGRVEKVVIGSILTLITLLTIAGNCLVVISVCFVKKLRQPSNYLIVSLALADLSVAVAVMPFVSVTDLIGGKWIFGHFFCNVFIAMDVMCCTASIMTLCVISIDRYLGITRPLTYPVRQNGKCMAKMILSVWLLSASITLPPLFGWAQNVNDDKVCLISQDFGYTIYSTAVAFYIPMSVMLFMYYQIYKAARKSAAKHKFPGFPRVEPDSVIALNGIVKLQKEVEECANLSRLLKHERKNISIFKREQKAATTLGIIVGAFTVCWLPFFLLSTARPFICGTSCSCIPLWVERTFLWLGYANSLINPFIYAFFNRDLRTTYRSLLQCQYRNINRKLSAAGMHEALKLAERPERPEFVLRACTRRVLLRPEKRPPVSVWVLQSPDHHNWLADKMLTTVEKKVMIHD

Mus musculus [3] = assay: Antidepressant activity in mouse assessed as decrease in duration of immobility at 10 mg/kg, po during final 5 mins of the 6 mins session by forced swimming test; assay type: functional; design: scale not given: the % may be the effect or the level left
How it was run: (§1)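 Mice swam 10 min in a 25-cm glass cylinder (10 cm diameter) holding 15 cm of water at 23 1 °C. Twenty-four hours later, drug was given po 60 min before retesting. Immobility (floating upright with only small movements keeping head above water) was totalled over the last 5 min of the 6-min test.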

D(2) dopamine receptor = D(2) dopamine receptor (Homo sapiens, UniProt P14416); assay: Inhibition of dopamine D2 receptor
D(2) dopamine receptor, sequence (P14416 whole entry): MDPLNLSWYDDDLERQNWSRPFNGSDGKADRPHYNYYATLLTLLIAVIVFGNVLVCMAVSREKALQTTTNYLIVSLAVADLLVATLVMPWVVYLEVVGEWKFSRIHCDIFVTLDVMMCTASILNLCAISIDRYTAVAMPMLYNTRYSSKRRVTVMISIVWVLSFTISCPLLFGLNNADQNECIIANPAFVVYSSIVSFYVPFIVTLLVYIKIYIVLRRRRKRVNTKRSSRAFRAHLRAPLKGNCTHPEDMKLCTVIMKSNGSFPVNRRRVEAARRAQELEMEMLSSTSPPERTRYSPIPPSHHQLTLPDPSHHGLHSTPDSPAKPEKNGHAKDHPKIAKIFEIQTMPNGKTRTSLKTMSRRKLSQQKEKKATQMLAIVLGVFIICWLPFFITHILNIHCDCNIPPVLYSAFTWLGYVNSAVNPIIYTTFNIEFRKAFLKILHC

Cytochrome P450 1A2 = molecular target: T2, Cytochrome P450 1A2 (Homo sapiens, UniProt P05177); assay: Inhibition of CYP1A2; assay type: ADME
T2 sequence (P05177 whole entry): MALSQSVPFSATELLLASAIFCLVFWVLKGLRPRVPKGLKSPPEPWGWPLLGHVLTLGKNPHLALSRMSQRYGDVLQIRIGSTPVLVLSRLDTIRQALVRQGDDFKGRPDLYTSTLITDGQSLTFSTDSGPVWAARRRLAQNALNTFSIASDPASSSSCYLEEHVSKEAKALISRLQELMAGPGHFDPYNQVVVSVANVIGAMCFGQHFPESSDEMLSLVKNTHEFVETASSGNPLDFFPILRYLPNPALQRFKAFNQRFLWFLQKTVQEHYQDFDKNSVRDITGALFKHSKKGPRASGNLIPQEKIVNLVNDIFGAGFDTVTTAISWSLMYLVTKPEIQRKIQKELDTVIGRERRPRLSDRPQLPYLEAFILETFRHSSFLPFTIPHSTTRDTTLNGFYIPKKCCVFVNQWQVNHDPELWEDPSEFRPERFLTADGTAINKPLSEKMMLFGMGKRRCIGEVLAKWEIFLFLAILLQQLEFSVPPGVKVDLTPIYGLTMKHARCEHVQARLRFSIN

[4] = molecular target: 5-hydroxytryptamine receptor 6 (Homo sapiens, UniProt P50406); assay: Inhibition of 5HT6 receptor
5-hydroxytryptamine receptor 6, sequence (P50406 whole entry): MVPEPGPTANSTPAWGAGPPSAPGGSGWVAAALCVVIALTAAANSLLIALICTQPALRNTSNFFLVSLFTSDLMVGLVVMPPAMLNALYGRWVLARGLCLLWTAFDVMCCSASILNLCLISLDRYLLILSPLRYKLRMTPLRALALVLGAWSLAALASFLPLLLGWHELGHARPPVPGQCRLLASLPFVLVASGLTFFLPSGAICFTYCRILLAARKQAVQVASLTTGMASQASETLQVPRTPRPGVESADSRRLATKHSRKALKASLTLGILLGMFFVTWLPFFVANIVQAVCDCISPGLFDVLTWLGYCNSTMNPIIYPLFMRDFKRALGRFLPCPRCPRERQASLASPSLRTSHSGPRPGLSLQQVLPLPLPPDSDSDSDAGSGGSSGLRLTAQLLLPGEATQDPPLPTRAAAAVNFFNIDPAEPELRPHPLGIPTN

D(3) dopamine receptor = D(3) dopamine receptor (Homo sapiens, UniProt P35462); assay: Inhibition of dopamine D3 receptor
D(3) dopamine receptor, sequence (P35462 whole entry): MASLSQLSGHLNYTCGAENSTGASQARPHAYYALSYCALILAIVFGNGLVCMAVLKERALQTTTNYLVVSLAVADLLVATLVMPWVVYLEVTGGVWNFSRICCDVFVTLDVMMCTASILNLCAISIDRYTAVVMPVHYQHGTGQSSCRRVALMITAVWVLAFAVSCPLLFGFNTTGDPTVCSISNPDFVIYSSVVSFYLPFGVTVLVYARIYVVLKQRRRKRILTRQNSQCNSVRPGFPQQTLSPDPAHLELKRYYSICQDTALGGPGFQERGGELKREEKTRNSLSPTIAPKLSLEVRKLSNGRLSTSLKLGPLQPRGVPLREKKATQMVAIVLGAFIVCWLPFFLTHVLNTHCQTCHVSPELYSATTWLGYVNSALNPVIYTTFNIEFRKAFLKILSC

Cytochrome P450 2D6 = Cytochrome P450 2D6 (Homo sapiens, UniProt P10635); assay: Inhibition of CYP2D6; assay type: ADME
Cytochrome P450 2D6, sequence (P10635 whole entry): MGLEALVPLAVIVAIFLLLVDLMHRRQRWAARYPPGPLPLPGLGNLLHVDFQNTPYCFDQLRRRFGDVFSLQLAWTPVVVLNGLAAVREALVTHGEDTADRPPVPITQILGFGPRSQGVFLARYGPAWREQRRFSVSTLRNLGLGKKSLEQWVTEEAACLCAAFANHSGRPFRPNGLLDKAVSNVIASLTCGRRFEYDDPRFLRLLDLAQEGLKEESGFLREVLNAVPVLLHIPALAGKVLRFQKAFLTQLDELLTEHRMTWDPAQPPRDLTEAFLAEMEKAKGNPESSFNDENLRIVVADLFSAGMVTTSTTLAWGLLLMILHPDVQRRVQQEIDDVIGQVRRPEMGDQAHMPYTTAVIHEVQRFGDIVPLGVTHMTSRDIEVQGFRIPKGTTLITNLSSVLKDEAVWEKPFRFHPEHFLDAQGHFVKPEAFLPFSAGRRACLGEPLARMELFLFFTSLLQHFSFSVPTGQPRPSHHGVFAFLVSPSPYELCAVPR

Mus musculus [5] = assay: Antidepressant activity in mouse assessed as decrease in duration of immobility at 100 mg/kg, po during final 5 mins of the 6 mins session by forced swimming test; assay type: functional; design: scale not given: the % may be the effect or the level left; how it was run: as §1
Cytochrome P450 3A4 = Cytochrome P450 3A4 (Homo sapiens, UniProt P08684); assay: Inhibition of CYP3A4; assay type: ADME
Cytochrome P450 3A4, sequence (P08684 whole entry): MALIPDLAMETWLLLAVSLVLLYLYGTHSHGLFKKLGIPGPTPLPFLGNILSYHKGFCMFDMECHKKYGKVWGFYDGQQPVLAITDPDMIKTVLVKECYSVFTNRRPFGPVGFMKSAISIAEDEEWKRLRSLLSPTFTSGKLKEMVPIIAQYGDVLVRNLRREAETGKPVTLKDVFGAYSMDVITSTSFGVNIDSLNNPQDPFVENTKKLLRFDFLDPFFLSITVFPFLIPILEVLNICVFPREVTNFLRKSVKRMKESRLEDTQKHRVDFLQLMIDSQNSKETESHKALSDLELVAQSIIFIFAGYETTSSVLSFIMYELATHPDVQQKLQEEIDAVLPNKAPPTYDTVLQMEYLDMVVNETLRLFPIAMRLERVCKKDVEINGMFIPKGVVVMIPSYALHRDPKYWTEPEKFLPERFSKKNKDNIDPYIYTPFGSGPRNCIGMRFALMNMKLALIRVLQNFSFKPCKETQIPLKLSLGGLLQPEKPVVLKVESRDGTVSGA

D(4) dopamine receptor = molecular target: T3, D(4) dopamine receptor (Homo sapiens, UniProt P21917); assay: Inhibition of dopamine D4 receptor
T3 sequence (P21917 whole entry): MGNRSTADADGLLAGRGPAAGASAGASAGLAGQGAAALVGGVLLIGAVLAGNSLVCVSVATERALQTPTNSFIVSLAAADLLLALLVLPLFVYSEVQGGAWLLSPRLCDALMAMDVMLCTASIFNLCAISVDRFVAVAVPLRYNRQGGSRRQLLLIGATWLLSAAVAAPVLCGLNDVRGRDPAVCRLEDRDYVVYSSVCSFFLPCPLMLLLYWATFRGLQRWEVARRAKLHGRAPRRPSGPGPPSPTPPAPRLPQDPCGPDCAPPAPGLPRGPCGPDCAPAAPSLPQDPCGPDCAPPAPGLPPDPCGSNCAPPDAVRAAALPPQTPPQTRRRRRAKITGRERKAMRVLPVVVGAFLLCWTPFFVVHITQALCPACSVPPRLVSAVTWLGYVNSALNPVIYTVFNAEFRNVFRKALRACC

Cytochrome P450 2C9, sequence (P11712 whole entry): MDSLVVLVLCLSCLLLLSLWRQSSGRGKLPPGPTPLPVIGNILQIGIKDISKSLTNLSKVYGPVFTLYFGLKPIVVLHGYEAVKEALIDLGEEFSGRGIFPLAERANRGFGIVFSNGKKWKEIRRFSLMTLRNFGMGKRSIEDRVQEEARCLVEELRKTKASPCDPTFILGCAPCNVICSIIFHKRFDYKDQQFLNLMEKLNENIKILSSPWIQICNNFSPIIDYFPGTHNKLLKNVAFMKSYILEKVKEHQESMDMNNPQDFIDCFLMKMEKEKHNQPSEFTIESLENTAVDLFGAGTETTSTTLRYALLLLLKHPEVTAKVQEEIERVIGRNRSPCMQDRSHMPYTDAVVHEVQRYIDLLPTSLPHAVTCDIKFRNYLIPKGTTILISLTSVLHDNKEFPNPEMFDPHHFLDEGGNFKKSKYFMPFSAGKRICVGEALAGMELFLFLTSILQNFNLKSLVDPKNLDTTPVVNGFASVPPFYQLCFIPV

## Cc1c(C(=O)NCCCN2CCN(c3cccc(Cl)c3Cl)CC2)cc(-c2ccccc2)n1C
Cytochrome P450 2C9
  IC50: 9700 nM
[1]
  IC50: 54 nM
[2]
  IC50: 333 nM
Mus musculus [3]
  Activity: 80%
D(2) dopamine receptor
  IC50: 2540 nM
Cytochrome P450 1A2
  IC50: > 20000 nM
[4]
  IC50: 713 nM
D(3) dopamine receptor
  IC50: 915 nM
Cytochrome P450 2D6
  IC50: > 20000 nM
Mus musculus [5]
  Activity: <25%
Cytochrome P450 3A4
  IC50: > 20000 nM
D(4) dopamine receptor
  IC50: 984 nM
